Results published in paper PMC7496893 (Clinical Pharmacology in Drug Development, 2019).
“Also recorded” adds a separate entry of the source. Read-outs that look alike come from different tables or passages of the source. Marks after values point to notes of the source that are not given here.

Tests used:
[1] = cited from earlier work
[2] = Safety assessment; format: in vivo, human (Japanese subjects); settings: for tolerability: non-RA subjects with normal, mild or moderate hepatic impairment, single oral dose
Outline: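 The safety set was every subject dosed with one 150 mg tablet after an overnight fast, assessed throughout the study. TEAEs were events that started or worsened after dosing, coded with Japanese MedDRA J16.0. Assessments also covered vital signs, ECG, hematology, biochemistry, urinalysis and liver tests: ALP, ALT, γ-GTP, total bilirubin and AST.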

[3] = test system: P-glycoprotein; settings: verapamil (P-glycoprotein inhibitor); cited from earlier work
[4] = format: in vivo, human (Japanese subjects); settings: for CL/F: single oral 150 mg, mean (SD)
Outline: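 Open-label parallel-group study with planned 8 per group: normal, Child-Pugh A (5–6 points) or B (7–9 points). Subjects took one 150 mg tablet with 150 mL water after an overnight fast. Blood was drawn predose, at 15 min, every 30 min to 2 h, then at 3–72 h. Plasma parent was measured by validated LC-MS/MS (LLOQ 0.25 ng/mL, linear 0.25–500 ng/mL). GMR and 90% CI came from a mixed model with hepatic group as a fixed effect.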

[5] = test system: organic anion transporting polypeptide 1B1; settings: peficitinib with rosuvastatin; cited from earlier work
[6] = test system: rheumatoid arthritis; settings: daily doses of 100 mg and 150 mg; cited from earlier work

NC(=O)c1cnc2[nH]ccc2c1N[C@@H]1[C@@H]2CC3C[C@H]1C[C@@](O)(C3)C2 [Peficitinib]
dose proportionality ([1]; multiple doses from 30 mg twice daily to 100 mg twice daily): Dose proportionality was shown | plasma levels reached steady state ([1]; multiple dosing, healthy subjects): ≤ 3 days | dose proportionality ([1]; single dose from 3 to 300 mg): Dose proportionality was shown | changes from baseline in vital signs, ECG, or clinical laboratory parameters ([2]; all subjects): no clinically significant changes; also recorded: no clinically meaningful changes | deaths ([2]; all subjects): no deaths | serious TEAEs ([2]; all subjects): no serious TEAEs | withdrawal from the study due to a TEAE ([2]; all subjects): no TEAEs leading to withdrawal; also recorded: no subjects withdrew | number of TEAEs considered related to peficitinib ([2]; all subjects (N = 24)): Four | Back pain ([2]; mild impairment (n = 8)): 0 n (%) | Blood urine present ([2]; mild impairment (n = 8)): 1 (12.5) n (%) | Diarrhea ([2]; mild impairment (n = 8)): 1 (12.5) n (%) | Hypotension ([2]; mild impairment (n = 8)): 0 n (%) | Nausea ([2]; mild impairment (n = 8)): 0 n (%) | TEAEs, Overall ([2]; mild impairment (n = 8)): 1 (12.5) ^b n (%) | Back pain ([2]; moderate impairment (n = 8)): 0 n (%) | Blood urine present ([2]; moderate impairment (n = 8)): 0 n (%) | Diarrhea ([2]; moderate impairment (n = 8)): 0 n (%) | Hypotension ([2]; moderate impairment (n = 8)): 1 (12.5) n (%) | Nausea ([2]; moderate impairment (n = 8)): 0 n (%) | TEAEs, Overall ([2]; moderate impairment (n = 8)): 1 (12.5) n (%) | tolerability [2]: well tolerated | tolerability ([2]; listed as peficitinib): generally well tolerated | Back pain ([2]; normal function (n = 8)): 1 (12.5) n (%) | Blood urine present ([2]; normal function (n = 8)): 0 n (%) | Diarrhea ([2]; normal function (n = 8)): 0 n (%) | Hypotension ([2]; normal function (n = 8)): 0 n (%) | Nausea ([2]; normal function (n = 8)): 1 (12.5) n (%) | TEAEs, Overall ([2]; normal function (n = 8), single oral 150 mg): 1 (12.5) ^a n (%) | Back pain ([2]; total (N = 24)): 1 (4.2) n (%) | Blood urine present ([2]; total (N = 24)): 1 (4.2) n (%) | Diarrhea ([2]; total (N = 24)): 1 (4.2) n (%) | Hypotension ([2]; total (N = 24)): 1 (4.2) n (%) | Nausea ([2]; total (N = 24)): 1 (4.2) n (%) | exposure in combination with verapamil [3]: increased exposure | GMR Impaired/Normal (90% CI), Cmax ([4]; mild hepatic impairment vs normal hepatic function): 1.04 (0.71, 1.53) % | GMR Impaired/Normal (90% CI), Cmax ([4]; mild hepatic impairment vs normal hepatic function, listed as peficitinib): 1.04 (90% CI: 0.71, 1.53) | increase in geometric mean Cmax ([4]; moderate hepatic impairment versus normal hepatic function): 82% | GMR Impaired/Normal (90% CI), Cmax ([4]; moderate hepatic impairment vs normal hepatic function): 1.82 (1.24, 2.69) % | GMR Impaired/Normal (90% CI), Cmax ([4]; moderate hepatic impairment vs normal hepatic function, listed as peficitinib): 1.82 (90% CI: 1.24, 2.69) | exposure ([4]; moderately impaired vs normal hepatic function, in words): higher exposure | CL/F ([4]; mild hepatic impairment): 121.3 (54.89) L/h | CL/F ([4]; moderate hepatic impairment): 74.51 (32.28) L/h | CL/F ([4]; normal hepatic function): 134.9 (25.77) L/h | changes in the PK profile during coadministration [5]: did not demonstrate any clinically significant changes | efficacy and tolerability in RA patients [6]: effective and well tolerated

CC(C)c1nc(N(C)S(C)(=O)=O)nc(-c2ccc(F)cc2)c1/C=C/[C@@H](O)C[C@@H](O)CC(=O)O [rosuvastatin, reference compound]
changes in the PK profile during coadministration [5]: did not demonstrate any clinically significant changes
